Reference: ChEMBL document CHEMBL1149097, “Orally active antimalarials: hydrolytically stable derivatives of 10-trifluoromethyl anhydrodihydroartemisinin” (J Med Chem, 2004)
Converted amounts (≈) assume the structure as drawn.

Experiments:
Mus musculus [1] = experiment: In vivo effective dose evaluated against Plasmodium berghei N by peroral administration in mice (Mus musculus); type: functional; conditions: po
How it was run: (§1)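 P. berghei N infection in mice, with drug given subcutaneously or orally, per the Peters protocol. Parasitemia was read on day 4 and expressed as percent reduction at 10 mg/kg. ED50 and ED90 in mg/kg were derived from the same test.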

Mus musculus [2] = experiment: In vivo effective dose was evaluated against Plasmodium berghei N by sub cutaneous administration in mice (Mus musculus); type: functional; how it was run: as §1
Mus musculus [3] = experiment: In vivo effective dose was evaluated against Plasmodium berghei N by peroral administration in mice (Mus musculus); type: functional; conditions: po; how it was run: as §1
Mus musculus [4] = experiment: In vivo effective dose evaluated against Plasmodium berghei N by subcutaneous administration in mice (Mus musculus); type: functional; conditions: sc; how it was run: as §1
Mus musculus [5] = experiment: Compound was evaluated for percentage reduction of parasitaemia at day 4 at a concentration of 10 mg/kg by peroral administration; type: functional; conditions: route oral; how it was run: as §1
Mus musculus [6] = experiment: Percentage reduction of parasitaemia at day 4 at a concentration of 10 mg/kg by subcutaneous administration; type: functional; how it was run: as §1
Mus musculus [7] = experiment: In vivo antimalarial activity against Plasmodium berghei NK173 in mice (Mus musculus) by intraperitoneal route at a concentration of 35.5 uM/kg at day 11; type: functional
How it was run: (§2)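 Female CD1 mice (18-20 g) were infected with P. berghei NK 173 at (1-5) × 10^6 parasitized red cells, following the Peters test. Groups held 5-10 mice. Drug was given intraperitoneally at 35.5 µmol·kg⁻¹. Survival was followed to 20 days postinfection.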

Mus musculus [8] = experiment: In vivo antimalarial activity against Plasmodium berghei NK 173 in mice (Mus musculus) by intraperitoneal route at a concentration of 35.5 uM/kg at day 5; type: functional; how it was run: as §2
Plasmodium falciparum [9] = experiment: In vitro inhibitory concentration against chloroquine-resistant Plasmodium falciparum W2; type: functional, organism-based
How it was run: (§3)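 [3H]hypoxanthine uptake assay on chloroquine-resistant P. falciparum FcB1 (Colombia) and W2 (Indochina) in continuous human erythrocyte culture. Ring-stage synchronized parasites at 0.5% parasitemia and 1% final hematocrit received serially diluted drug, with methanol or DMSO at no more than 0.1% final. Plates ran 42 h at 37 °C in a candle jar, then freeze-thaw, harvest and scintillation counting. IC50 came from nonlinear regression of log dose-response, from at least three experiments.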

Mus musculus [10] = experiment: In vivo antimalarial activity against Plasmodium berghei NK 173 in mice (Mus musculus) by intraperitoneal route at a concentration of 35.5 uM/kg at day 10; type: functional; how it was run: as §2
Mus musculus [11] = experiment: In vivo antimalarial activity against Plasmodium berghei NK173 in mice (Mus musculus) by intraperitoneal route at a concentration of 35.5 uM/kg at day 4; type: functional; how it was run: as §2
Plasmodium falciparum [12] = experiment: In vitro inhibitory concentration against chloroquine-resistant Plasmodium falciparum FcB1; type: functional, organism-based; how it was run: as §3
Mus musculus [13] = experiment: In vivo effective dose was evaluated against Plasmodium berghei N by subcutaneous administration in mice (Mus musculus); type: functional; conditions: sc; how it was run: as §1
Mus musculus [14] = experiment: In vivo antimalarial activity against Plasmodium berghei NK 173 in mice (Mus musculus) by intraperitoneal route at a concentration of 35.5 uM/kg at day 12; type: functional; how it was run: as §2
[15] = Plasma clearance following 10 mg/kg intravenous or 50 mg/kg oral dosing in rats; type: ADME, organism-based; conditions: rat, read-out: Activity
How it was run: (§4)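 Male Sprague-Dawley rats (280-320 g) were cannulated the day before, then fasted with free access to water, n = 2 per route. The iv dose was nominally 10 mg/kg, about 3 mg/mL in 10% ethanol/15 mM citrate-buffered 0.1 M Captisol, pH 3, infused over 5 min. The oral dose was nominally 50 mg/kg, given by gavage as a suspension in 0.5% HPMC, 0.5% benzyl alcohol and 0.4% Tween 80 in 0.9% NaCl. Carotid blood was sampled over 8 h, and plasma was quantified by HPLC/MS.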

[16] = Volume of distribution following 10 mg/kg intravenous or 50 mg/kg oral dosing in rats was determined; type: ADME, organism-based; conditions: rat, in vivo; read-out: Activity; how it was run: as §4
[17] = Log D value between octanol and PBS at pH7.4; type: physicochemical; conditions: pH 7.4
[18] = Oral bioavailability in rat (dose 10 mg/kg i.v. and 50 mg/kg p.o.); type: ADME, organism-based; conditions: in vivo; how it was run: as §4
[19] = Partition coefficient between octanol and water (logP); type: physicochemical
[20] = pKa value was determined; type: physicochemical
[21] = Solubility in iv formulation was determined after incubation at 25 degree C
[22] = Solubility in oral formulation was determined after incubation at 25 degree C; type: physicochemical
[23] = Solubility in PBS AT pH 7.4 was determined after incubation at 25 degree C; type: physicochemical

CCNCC1=C(C(F)(F)F)O[C@@H]2O[C@]3(C)CCC4[C@H](C)CC[C@@H]1[C@]42OO3 (stereo partly drawn)
ED50 (Mus musculus [1]): < 10 mg/kg | ED50 (Mus musculus [2]): < 10 mg/kg | ED90 (Mus musculus [3]): < 10 mg/kg | ED90 (Mus musculus [4]): < 10 mg/kg | Reduction (Mus musculus [5]): 96% | Reduction (Mus musculus [6]): 98.1% | Parasitemia (Mus musculus [7]): 66% | Parasitemia (Mus musculus [8]): 5% | IC50 (Plasmodium falciparum [9]): 13.4 nM

C[C@@H]1CC[C@H]2C(CNCCN)=C(C(F)(F)F)O[C@@H]3O[C@]4(C)CCC1[C@]32OO4 (stereo partly drawn)
Parasitemia (Mus musculus [10]): 25% | Parasitemia (Mus musculus [11]): 0% | IC50 (Plasmodium falciparum [12]): 1.2 nM

C[C@@H]1CC[C@H]2C(CC(C(=O)O)C(=O)O)=C(C(F)(F)F)O[C@@H]3O[C@]4(C)CC[C@@H]1[C@]32OO4
IC50 (Plasmodium falciparum [9]): > 1000 nM

C[C@@H]1CC[C@H]2C(COCC(O)CO)=C(C(F)(F)F)O[C@@H]3OC4(C)CCC1[C@]32OO4 (single isomer, unassigned)
IC50 (Plasmodium falciparum [12]): 3.7 nM

C[C@@H]1CC[C@H]2C(CO)=C(C(F)(F)F)O[C@@H]3OC4(C)CCC1[C@]32OO4 (single isomer, unassigned)
Parasitemia (Mus musculus [11]): 40% | IC50 (Plasmodium falciparum [12]): 7.5 nM

C[C@@H]1CC[C@H]2C(CN3CCOCC3)=C(C(F)(F)F)O[C@@H]3OC4(C)CCC1[C@]32OO4 (single isomer, unassigned)
ED50 (Mus musculus [1]): < 10 mg/kg | ED50 (Mus musculus [13]): < 10 mg/kg | ED90 (Mus musculus [3]): < 10 mg/kg | ED90 (Mus musculus [4]): < 10 mg/kg | Reduction (Mus musculus [5]): 93.3% | Reduction (Mus musculus [6]): 98.1% | Parasitemia (Mus musculus [14]): 45% | Parasitemia (Mus musculus [11]): 18% | IC50 (Plasmodium falciparum [12]): 3.1 nM

COC(=O)C(C(=O)OC)C1=C(C(F)(F)F)O[C@@H]2OC3(C)CCC4[C@H](C)CC[C@@H]1[C@]42OO3 (single isomer, unassigned)
IC50 (Plasmodium falciparum [9]): > 1000 nM

CC1=C(C(F)(F)F)O[C@@H]2OC3(C)CC[C@H]4[C@H](C)CC[C@@H]1[C@@]24OO3 (single isomer, unassigned)
Parasitemia (Mus musculus [7]): 34% | Parasitemia (Mus musculus [11]): 0% | IC50 (Plasmodium falciparum [12]): 6 nM

C[C@@H]1CC[C@H]2C(CN3CCN(CCO)CC3)=C(C(F)(F)F)O[C@@H]3OC4(C)CC[C@@H]1[C@]32OO4 (single isomer, unassigned)
clearance [15]: 149 mL/min/kg | Vd [16]: 11.8 L/kg | logD [17]: 3.46 | bioavailability [18]: 34.6% | logP [19]: 3.52 | pKa [20]: 6.59 | solubility [21]: > 3000 µg/mL | solubility [22]: 676 µg/mL (≈ 1460 µM) | solubility [23]: 234 µg/mL (≈ 507 µM) | ED50 (Mus musculus [1]): < 10 mg/kg | ED50 (Mus musculus [2]): < 10 mg/kg | ED90 (Mus musculus [3]): < 10 mg/kg | ED90 (Mus musculus [4]): < 10 mg/kg | Reduction (Mus musculus [5]): 100% | Reduction (Mus musculus [6]): 100% | Parasitemia (Mus musculus [7]): 37% | Parasitemia (Mus musculus [8]): 0.5% | IC50 (Plasmodium falciparum [9]): 15.2 nM

CCOCC1=C(C(F)(F)F)O[C@@H]2OC3(C)CC[C@H]4[C@H](C)CC[C@@H]1[C@@]24OO3 (single isomer, unassigned)
ED50 (Mus musculus [2]): < 10 mg/kg | ED90 (Mus musculus [4]): < 10 mg/kg | Reduction (Mus musculus [5]): 15.6% | Reduction (Mus musculus [6]): 100% | Parasitemia (Mus musculus [7]): 30% | Parasitemia (Mus musculus [11]): 0.4% | IC50 (Plasmodium falciparum [9]): 25 nM

C[C@@H]1CC[C@H]2C(COCCO)=C(C(F)(F)F)O[C@@H]3OC4(C)CC[C@@H]1[C@]32OO4 (single isomer, unassigned)
Parasitemia (Mus musculus [11]): 2% | IC50 (Plasmodium falciparum [12]): 2.4 nM

CC(=O)OCC1=C(C(F)(F)F)O[C@@H]2OC3(C)CC[C@H]4[C@H](C)CC[C@@H]1[C@@]24OO3 (single isomer, unassigned)
IC50 (Plasmodium falciparum [12]): 1.7 nM

C=CCOCC1=C(C(F)(F)F)O[C@@H]2OC3(C)CC[C@H]4[C@H](C)CC[C@@H]1[C@@]24OO3 (single isomer, unassigned)
IC50 (Plasmodium falciparum [12]): 6 nM

COCCOCC1=C(C(F)(F)F)O[C@@H]2OC3(C)CC[C@H]4[C@H](C)CC[C@@H]1[C@@]24OO3 (single isomer, unassigned)
Parasitemia (Mus musculus [11]): 6% | IC50 (Plasmodium falciparum [12]): 2.7 nM

C[C@@H]1CC[C@H]2C(COCc3ccccc3)=C(C(F)(F)F)O[C@@H]3OC4(C)CC[C@@H]1[C@]32OO4 (single isomer, unassigned)
IC50 (Plasmodium falciparum [9]): 20 nM

Cc1ccc(S(=O)(=O)NCC2=C(C(F)(F)F)O[C@@H]3OC4(C)CC[C@H]5[C@H](C)CC[C@@H]2[C@@]35OO4)cc1 (single isomer, unassigned)
IC50 (Plasmodium falciparum [12]): 19.1 nM

C[C@@H]1CC[C@H]2C(CNS(C)(=O)=O)=C(C(F)(F)F)O[C@@H]3OC4(C)CC[C@@H]1[C@]32OO4 (single isomer, unassigned)
IC50 (Plasmodium falciparum [12]): 20 nM

C[C@@H]1CC[C@H]2C(CN)=C(C(F)(F)F)O[C@@H]3OC4(C)CC[C@@H]1[C@]32OO4 (single isomer, unassigned)
Parasitemia (Mus musculus [11]): 0.7% | IC50 (Plasmodium falciparum [12]): 4.4 nM

CNCC1=C(C(F)(F)F)O[C@@H]2OC3(C)CC[C@H]4[C@H](C)CC[C@@H]1[C@@]24OO3 (single isomer, unassigned)
IC50 (Plasmodium falciparum [12]): 9.2 nM

C[C@@H]1CC[C@H]2C(CN=[N+]=[N-])=C(C(F)(F)F)O[C@@H]3OC4(C)CC[C@@H]1[C@]32OO4 (single isomer, unassigned)
IC50 (Plasmodium falciparum [12]): 10 nM

CC1=CO[C@@H]2OC3(C)CC[C@H]4[C@H](C)CC[C@@H]1[C@@]24OO3 (single isomer, unassigned) [ANHYDRODIHYDROARTEMISININ]
Parasitemia (Mus musculus [11]): 18% | IC50 (Plasmodium falciparum [12]): 20 nM

CO[C@H]1O[C@@H]2O[C@@]3(C)CC[C@H]4[C@H](C)CC[C@@H]([C@H]1C)[C@@]24OO3 [ARTEMETHER]
clearance [15]: 114 mL/min/kg | Vd [16]: 8.4 L/kg | bioavailability [18]: 1.4% | solubility [21]: 4700 µg/mL (≈ 15800 µM) | solubility [22]: 256 µg/mL (≈ 858 µM) | solubility [23]: 63.4 µg/mL (≈ 212 µM) | Parasitemia (Mus musculus [7]): 32% | Parasitemia (Mus musculus [11]): 0% | IC50 (Plasmodium falciparum [12]): 3.5 nM

C[C@H]1[C@H](OC(=O)CCC(=O)O)O[C@@H]2O[C@@]3(C)CC[C@H]4[C@H](C)CC[C@@H]1[C@@]24OO3 [ARTESUNATE]
ED50 (Mus musculus [1]): 5.4 mg/kg | ED50 (Mus musculus [2]): 2.8 mg/kg | ED90 (Mus musculus [3]): 15.3 mg/kg | ED90 (Mus musculus [4]): 10.5 mg/kg | Reduction (Mus musculus [6]): 90%
